Data: ChEMBL document CHEMBL1131263, “Substituted tetrahydropyrrolo[2,1-b]oxazol-5(6H)-ones and tetrahydropyrrolo[2,1-b]thiazol-5(6H)-ones as hypoglycemic agents” (1998)

Test: lowest concentration at which glucose utilized was greater than or equal to 140% of control value tested in a glucose utilization L6 myocyte in vitro assay
Format: functional, Rattus norvegicus
Method in brief: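 Differentiated rat L6 myotubes (day 11 or 13 after plating) exposed 20 h to compound in serum-free DMEM with 15 mM glucose and 1% final DMSO. Tested in quadruplicate at 3, 10, 30, 100, 300 µM. Glucose left in the medium read by glucose oxidase. Value is the lowest concentration giving at least 40% more utilization than control.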

Row | SMILES | Lowest effective concentration for glucose utilization ≥140% of control [µM]
1 | OCc1cc(Cc2ccccc2)no1 | >300
2 | O=C1CC[C@]2(c3ccc(Cl)c(C(F)(F)F)c3)O[C@@H](COc3ccc(Cl)cc3)CN12 | 300
3 | COC(=O)COC[C@@H]1CN2C(=O)CC[C@]2(c2ccc(Cl)cc2)O1 | >300
4 | CC(C)(C)[C@]12CCC(=O)N1C[C@@H](COc1ccc(Cl)cc1)O2 | >300
5 | O=C1CC[C@]2(c3cccc4ccccc34)O[C@H](COc3ccc(Cl)cc3)CN12 | >300
6 | O=C1CC[C@]2(C3CCCCC3)O[C@@H](COc3ccc(Cl)cc3)CN12 | >300
7 | CC(C)(C)c1cc(CO)on1 | >300
8 | O=C1CC[C@]2(c3ccc(Cl)c(Cl)c3)OC(COc3ccc(Cl)cc3)CN12 (single isomer, unassigned) | >300
9 | O=C1CC[C@]2(c3ccc(Cl)cc3)O[C@@H](CO)CN12 | >300
10 | CC(=O)N1C[C@@H](COc2ccc(Cl)cc2)S[C@@H]1c1ccc(Cl)cc1 | 300
11 | Cc1c(C)c2c(c(C)c1O)CCC(C)(COc1ccc(CC3SC(=O)NC3=O)cc1)O2 (stereo unspecified) [TROGLITAZONE] | 30
12 | CC(=O)N1C[C@@H](COc2ccc(Cl)cc2)O[C@@H]1c1ccc(Cl)cc1 | 100
13 | C/N=C(\S)N1CCS[C@@H]1c1ccc(Cl)cc1 | 300
14 | CC(C)C(=O)N1C[C@@H](COc2ccc(Cl)cc2)O[C@@H]1c1ccc(Cl)c(Cl)c1 | 30
15 | COC(=O)N1C[C@@H](COc2ccc(Cl)cc2)O[C@@H]1c1ccc(Cl)c(Cl)c1 | 300
16 | OCc1cc(-c2ccccc2)no1 | >300
17 | O=C1CC[C@]2(c3c[nH]c4ccccc34)O[C@H](COc3ccc(Cl)cc3)CN12 | >300
18 | O=C1CC[C@]2(c3ccc4oc5ccccc5c4c3)O[C@@H](COc3ccc(Cl)cc3)CN12 | >300
19 | O=C1CC[C@]2(c3ccc(Cl)cc3)O[C@H](CO)CN12 | >300
20 | O=C1CC[C@]2(c3cccnc3)O[C@@H](COc3ccc(Cl)cc3)CN12 | 300
21 | O=C1CC[C@]2(c3ccccc3)OC[C@H](O)CN12 | >300
22 | O=C1CC[C@]2(c3ccc(Cl)c(Cl)c3)O[C@@H](COc3ccc(Cl)cc3)CN12 | 30
23 | O=C1CC[C@]2(c3ccc(Cl)c(Cl)c3)O[C@H](CSc3ccc(Cl)cc3)CN12 | 100
24 | OCCc1cc(-c2ccc(Cl)cc2)no1 | 100

Row | SMILES | Lowest effective concentration for glucose utilization ≥140% of control [µM]
25 | CC(C)(O)c1cc(-c2ccc(Cl)cc2)no1 | 100
26 | C=CCOC[C@@H]1CN2C(=O)CC[C@]2(c2ccc(Cl)cc2)O1 | >300
27 | O=C1CC[C@]2(c3ccc(Cl)c(Cl)c3)O[C@@H](CSc3ccc(Cl)cc3)CN12 | 100
28 | O=C1CCC[C@]2(c3ccc(Oc4ccccc4)cc3)O[C@H](COc3ccc(Cl)cc3)CN12 | 100
29 | O=C1CC[C@]2(c3ccncc3)O[C@@H](COc3ccc(Cl)cc3)CN12 | 100
30 | O=C(Nc1ccccc1)N1C[C@H](COc2ccc(Cl)cc2)O[C@@H]1c1ccc(Cl)c(Cl)c1 | 30
31 | CC1(C)C[C@]2(c3ccc(Oc4ccccc4)cc3)O[C@H](COc3ccc(Cl)cc3)CN2C1=O | 30
32 | O=C1CC[C@]2(c3ccc(Cl)c(Cl)c3)O[C@H](COc3ccc(Cl)cc3)CN12 | 10
33 | COc1ccc([C@H]2O[C@H](COc3ccc(Cl)cc3)CN2C(C)=O)cc1 | >300
34 | CS(=O)(=O)N1C[C@@H](COc2ccc(Cl)cc2)O[C@@H]1c1ccc(Cl)c(Cl)c1 | 30
35 | O=C1CC[C@]2(c3ccc(Cl)cc3)O[C@H](COCCO)CN12 | >300
36 | O=C1CC[C@]2(c3ccc(Cl)cc3)O[C@H](COc3ccc(Cl)cc3)CCN12 | >300
37 | O=C1CC[C@]2(c3ccncc3)O[C@H](COc3ccc(Cl)cc3)CN12 | 30
38 | O=C(c1ccccc1)N1C[C@@H](COc2ccc(Cl)cc2)O[C@@H]1c1ccc(Cl)c(Cl)c1 | >300
39 | OCc1cc(-c2ccc(Cl)c(Cl)c2)no1 | 30
40 | O=C(c1ccccc1)N1C[C@H](COc2ccc(Cl)cc2)O[C@@H]1c1ccc(Cl)c(Cl)c1 | 300
41 | COC(=O)c1cc(CO)on1 | >300
42 | COCc1cc(-c2ccc(Cl)cc2)no1 | 100
43 | O=C1CCC[C@]2(c3ccc(Cl)cc3)SCCN12 | >300
44 | O=C1CC[C@]2(c3ccccc3)OC[C@@H](O)CN12 | >300
45 | C[C@]12CCC(=O)N1C[C@@H](COc1ccc(Cl)cc1)O2 | >300
46 | O=C1CC[C@]2(c3ccc(F)cc3)O[C@@H](COc3ccc(Cl)cc3)CN12 | >300
47 | CC(=O)N1C[C@H](COc2ccc(Cl)cc2)O[C@@H]1c1ccc(Cl)c(Cl)c1 | 30
48 | C/N=C(\S)N1CCO[C@@H]1c1ccc(Cl)cc1 | >300

Row | SMILES | Lowest effective concentration for glucose utilization ≥140% of control [µM]
49 | CC(=O)N1C[C@H](COc2ccc(Cl)cc2)S[C@@H]1c1ccc(Cl)cc1 | 30
50 | CC(=O)c1cc(CO)on1 | >300
51 | CC(=O)N1C[C@@H](COc2ccc(Cl)cc2)O[C@@H]1c1ccc(Cl)c(C(F)(F)F)c1 | 30
52 | CNC(=O)N1CCO[C@@H]1c1ccc(Cl)cc1 | >300
53 | CC1(C)C[C@]2(c3ccc(Cl)cc3)O[C@@H](COc3ccc(Cl)cc3)CN2C1=O | 100
54 | COc1ccc([C@]23CCC(=O)N2C[C@H](COc2ccc(Cl)cc2)O3)cc1 | >300
55 | O=C1CC[C@]2(c3ccc(Cl)cc3)O[C@@H](CNc3ccc(Cl)cc3)CN12 | >300
56 | O=C(O)c1cc(CO)on1 | >300
57 | COc1ccc([C@H]2O[C@@H](COc3ccc(Cl)cc3)CN2C(C)=O)cc1 | >300
58 | CC(=O)N1CCS[C@@H]1c1ccc(Cl)cc1 | >300
59 | CN(C)C(=N)NC(=N)N.Cl [METFORMIN HYDROCHLORIDE] | 1000
60 | CNC(=O)N1CCS[C@@H]1c1ccc(Cl)cc1 | 300
61 | CC1(C)C[C@]2(c3ccc(Cl)cc3)O[C@H](COc3ccc(Cl)cc3)CN2C1=O | 30
62 | O=C1CC[C@]2(C3CCCCC3)O[C@H](COc3ccc(Cl)cc3)CN12 | 100
63 | CS(=O)(=O)N1CCS[C@@H]1c1ccc(Cl)cc1 | 300
64 | Cc1cc(CO)on1 | >300
65 | Clc1ccc(OCc2cc(-c3ccc(Cl)cc3)no2)cc1 | >300
66 | O=C1CC[C@]2(c3ccc(Cl)c(C(F)(F)F)c3)O[C@H](COc3ccc(Cl)cc3)CN12 | 10
67 | CC(=O)N1C[C@H](COc2ccc(Cl)cc2)O[C@@H]1c1ccc(Cl)c(C(F)(F)F)c1 | 30
68 | CC(=O)N(C[C@@H]1CN2C(=O)CC[C@]2(c2ccc(Cl)cc2)O1)c1ccc(Cl)cc1 | >300
69 | O=C1CC[C@]2(c3ccc(-c4ccccc4)cc3)O[C@@H](COc3ccc(Cl)cc3)CN12 | >300
70 | O=C(Nc1ccccc1)N1C[C@@H](COc2ccc(Cl)cc2)O[C@@H]1c1ccc(Cl)c(Cl)c1 | 30
71 | CS(=O)(=O)N1C[C@H](COc2ccc(Cl)cc2)O[C@@H]1c1ccc(Cl)c(Cl)c1 | 30
